Rows were chosen to be rich in hits. Some 2.3% of all compounds tested hit in one or more screens of this group.
FN deposition inh: inhibitors of fibronectin matrix deposition, primary screen, AH1F cells, Alexa488-fibronectin fluorescence, plate reader; AH1F fibroblasts, overnight; inhibition, % at 12.6 µM; 350,000 compounds, 0.086% hits; AID 743247, 2014;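 active means mean inhibition across replicates of 30% or more, regardless of how many single replicates reach that level; inconclusive means mean under 30% yet at least half of replicates reach 30%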
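material = AH1F fibroblast monolayer depositing Alexa488-labelled fibronectin into matrix | amount = 10000 AH1F cells/well | buffer or medium = DMEM plus 2% serum, read in PBS | incubation = 1 h cell adhesion before compound, then overnight fibronectin incubation | detection = fluorescence at 485 nm excitation, 525 nm emission | evaluation = percent inhibition as loss of matrix-bound fibronectin fluorescence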
EWS-Fli block: EWS/Fli-driven NR0B1 reporter inhibitors, primary screen, A673 cells, NR0B1 luciferase, luminescence, MLPCN library; viability-normalised; 350,000 compounds, 0.67% hits; inhibition, % at 12.6 µM;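 active means mean inhibition of at least 50% after viability correction, with every replicate also passing that limit; inconclusive means mean reaches 50% but only one of two replicates passes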;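 further: firefly luciferase signal divided by Alamar Blue viability fluorescence both relative to DMSO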
F508del corr: F508del CFTR correction, initial screen, CFBE line, single point; activity (quench increase), % at 7.58 µM; AID 720511, 2013; 350,000 compounds, 0.36% hits; CFBE cells, YFP halide quenching; stimulated with forskolin plus potentiator P3; % fluorescence drop versus neutral controls;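 active means mean added fluorescence quench of at least 8% versus neutral control, with both replicates also reaching 8%; inconclusive means only one of the mean or replicate conditions met; inactive means mean below 8% and not both replicates reaching 8%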;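 further: cells transiently co-express mutant CFTR-F508del with the halide-sensitive YFP; corrector assay measuring rescue of mutant channel to the surface after 24 h compound exposure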
PGC1a acetyl inh: inhibitors of PGC1a acetylation signal, primary screen, cell-based, U2OS, AlphaScreen, inhibitor mode; AlphaScreen anti-acetyl-lysine; with virally co-expressed GCN5 acetyltransferase; inhibition, % at 15.6 µM; 350,000 compounds, 0.17% hits;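 active means every replicate shows inhibition of at least 40%; inconclusive means mean inhibition at least 40% but some replicate below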
HIV Env fusion: inhibitors of HIV-1 Env-driven cell-cell fusion, primary screen, HeLa-JRFL effector, CEM21 target cells, luciferase | inhibition, % at 12.3 µM | 360,000 compounds, 1.1% hits;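 active means mean replicate inhibition score of at least 50 and every replicate individually at or above 50; inconclusive means only one of the two criteria met; inactive means mean below 50 and not all replicates reaching 50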
PAX8 reporter: inhibitors of PAX8-driven TPO luciferase reporter, primary screen, RMG-I cells, single concentration. SteadyGlo, 24 h. inhibition, % at 12.6 µM. 360,000 compounds, 1.2% hits;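 active means mean replicate inhibition at least 60% with every replicate also reaching 60%; inconclusive means only one of the two criteria is met; inactive means mean below 60% and not all replicates reaching 60%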;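 further: luciferase light reporting Pax8 driven TPO promoter activity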
Each line names hits and unclear results; the compound was inactive in the other large screens; [ ] = remark or other dose.

Cc1ccc(S(=O)(=O)NCC[C@H]2CC[C@H](NC(=O)c3cccc(F)c3)[C@H](CO)O2)cc1	none (no result: FN deposition inh)
CC(C)NC(=O)N(C)C[C@@H]1Oc2ccc(N(C)C)cc2CC(=O)N(C)C[C@H]1C	none (no result: EWS-Fli block, F508del corr, PGC1a acetyl inh, HIV Env fusion, PAX8 reporter)
CC(C)c1ccc(NC(=O)C[C@H]2CC[C@H]3[C@@H](COc4ccc(NC(=O)Nc5ccc(F)c(F)c5)cc4C(=O)N3C)O2)cc1	HIV Env fusion 70[16.7 µM], PAX8 reporter 75 (no result: FN deposition inh)
COc1cccc(-c2ccc3c(c2)[C@H]2[C@H](CCN2S(=O)(=O)c2ccccc2F)[C@H](CO)N3)c1	none (no result: HIV Env fusion)
C[C@@H](NC(=O)C[C@H]1CC[C@@H]2[C@H](COC[C@H](O)CN2Cc2cc(F)ccc2F)O1)c1ccccc1	none
CO[C@H]1CN(C)C(=O)c2cc(NC(=O)c3ccc(-c4ccccc4)cc3)ccc2OC[C@H](C)NC[C@@H]1C	EWS-Fli block 58 (no result: HIV Env fusion)
C[C@H]1CCCCO[C@H](CN(C)S(=O)(=O)c2ccc(Cl)cc2)[C@@H](C)CN([C@@H](C)CO)C(=O)c2cc(NS(=O)(=O)c3ccccc3)ccc2O1	PAX8 reporter 74.2 (no result: HIV Env fusion)
COc1ccc2c3c(n(C)c2c1)[C@H](CO)N(C(C)=O)CC31CCN(C(=O)C2CC2)CC1	none (no result: FN deposition inh, PGC1a acetyl inh, PAX8 reporter)
CCCC(=O)NC(c1ccc(N(C)C)cc1)c1ccc2cccnc2c1O (stereo not drawn)	F508del corr 9.8, PAX8 reporter 95
COc1ccc(OC)c(CC(=O)NC(c2ccccc2)c2ccccc2)c1	none (no result: PGC1a acetyl inh)
Cc1ccc(S(=O)(=O)N(C)C[C@@H]2OCCCC[C@H](C)Oc3ccc(NC(=O)Nc4c(C)noc4C)cc3C(=O)N([C@@H](C)CO)C[C@H]2C)cc1	none
C=CC[C@@]12N=C(c3ccc(OCCCO)cc3)O[C@@H]1c1ccccc1CN(CCS(=O)(=O)c1ccccc1)C2=O	PAX8 reporter 77 (no result: FN deposition inh)
COc1ccc(NC(=O)N(C)C[C@H]2OCCCC[C@H](C)Oc3ccc(NC(=O)NC(C)C)cc3C(=O)N([C@@H](C)CO)C[C@H]2C)cc1	none (no result: FN deposition inh)
Cc1cc(C(=O)CN2C(=O)C(=O)N(Cc3ccco3)C2=O)c(C)n1CCc1ccc(F)cc1	none (no result: PGC1a acetyl inh, HIV Env fusion)
COc1ccc(S(=O)(=O)N2CC[C@H]3[C@@H](CO)N(C)c4ccc(-c5ccc(F)cc5)cc4[C@H]32)cc1	none (no result: HIV Env fusion)
Cc1nn(C)cc1NC(=O)C[C@H]1CC[C@@H]2[C@@H](COc3ccc(NC(=O)C4CCC4)cc3C(=O)N2C)O1	HIV Env fusion 60[16.7 µM]
COc1ccc(CN2CC3(CN(C(=O)C4CCOCC4)C3)c3c(n(C)c4cc(OC)ccc34)[C@@H]2CO)cc1	none (no result: FN deposition inh, HIV Env fusion, PAX8 reporter)
C/C=C/c1ccccc1[C@@H]1[C@@H](C#N)N(C(C)=O)[C@H]1CO	none (no result: HIV Env fusion, PAX8 reporter)
Cc1ccc(C(c2nnnn2CS(=O)(=O)c2ccc(C)cc2)N2CCCC2)cc1 (stereo not drawn)	HIV Env fusion 73 (no result: PGC1a acetyl inh)
C[C@H]1CCCCO[C@H](CN(C)S(=O)(=O)c2ccc(Cl)cc2)[C@@H](C)CN([C@@H](C)CO)C(=O)c2cc(NC(=O)c3ccccc3)ccc2O1	none (no result: FN deposition inh)
C[C@@H]1CN([C@H](C)CO)C(=O)c2cccc(NC(=O)c3cnccn3)c2O[C@H]1CN(C)Cc1ccccc1	HIV Env fusion 64[16.7 µM] (no result: FN deposition inh)
C[C@@H]1CCCCO[C@H](CN(C)C)[C@@H](C)CN([C@H](C)CO)C(=O)c2cc(NC(=O)Nc3ccccc3)ccc2O1	none (no result: FN deposition inh)
COc1ccc(C(NC(=O)c2c(F)c(F)c(F)c(F)c2F)c2ccccc2)cc1 (stereo not drawn)	EWS-Fli block 62, PGC1a acetyl inh 85 (no result: F508del corr)
C[C@H]1CN([C@@H](C)CO)C(=O)Cc2cc(NC(=O)NC3CCCCC3)ccc2O[C@H]1CN(C)Cc1ccc(-c2ccccc2)cc1	PAX8 reporter 103 (no result: FN deposition inh)
CCCN1C[C@@H](C)[C@@H](OC)CN(C)C(=O)c2cc(NC(=O)Nc3ccccc3F)ccc2OC[C@H]1C	none
C[C@@H]1CCCCO[C@H](CN(C)Cc2ccncc2)[C@H](C)CN([C@@H](C)CO)C(=O)c2cc(NC(=O)Nc3cccc4ccccc34)ccc2O1	none (no result: FN deposition inh, PAX8 reporter)
CCCC(=O)C1=C(O)C(C(=O)OC)C(C)(C)CC1=Nc1ccc(OC)cc1 (stereo not drawn)	PGC1a acetyl inh 46
COC(=O)C1=CN(c2ccc3c(c2)OCO3)C(N)=C(C#N)C1c1cccc(F)c1 (stereo not drawn)	EWS-Fli block 56, F508del corr 11 (no result: PGC1a acetyl inh)
C/C=C/c1ccccc1[C@@H]1[C@H](C#N)N(C(=O)c2cccnc2)[C@H]1CO	none (no result: EWS-Fli block, F508del corr, PGC1a acetyl inh, HIV Env fusion, PAX8 reporter)
CCC(=O)N(CC)c1nc(-c2ccc(OC)cc2)cs1	PGC1a acetyl inh 48 (no result: EWS-Fli block, F508del corr)
O=C(Nc1ccccc1)N[C@@H]1CC[C@H](CCNS(=O)(=O)c2cccc(F)c2)O[C@H]1CO	none (no result: FN deposition inh)
O=S(=O)(c1ccc2c(c1)OCCO2)N1CCC(c2nc3ccccc3[nH]2)CC1	none (no result: EWS-Fli block, F508del corr, PGC1a acetyl inh, PAX8 reporter)
Cc1ccc(N(CC(=O)NCCc2ccc(F)cc2)S(=O)(=O)c2ccc(Cl)c([N+](=O)[O-])c2)c(C)c1	PAX8 reporter 78 (no result: F508del corr)
C[C@@H]1CCCCO[C@@H](CN(C)C(=O)Nc2cccc3ccccc23)[C@H](C)CN([C@H](C)CO)C(=O)c2cc(NC(=O)Nc3ccc4c(c3)OCO4)ccc2O1	none (no result: FN deposition inh)
COc1ccc2c3c(n(C)c2c1)[C@H](CO)NCC31CCN(Cc2cc(-c3ccccc3)on2)CC1	F508del corr 12, PGC1a acetyl inh 69, PAX8 reporter 82 (no result: HIV Env fusion)
CCN(CC)S(=O)(=O)c1cccc(C(=O)Nc2nc3cc4c(cc3s2)OCCO4)c1	HIV Env fusion 62 (no result: FN deposition inh, EWS-Fli block, F508del corr, PAX8 reporter)
COc1ccc(S(=O)(=O)N(C)C[C@H]2Oc3ccc(NC(=O)Nc4ccc(C(F)(F)F)cc4)cc3C(=O)N([C@H](C)CO)C[C@@H]2C)cc1	PAX8 reporter 94
C/C(N)=C(/C#N)C(=O)CSc1nc2ccccc2c(=O)n1Cc1ccc(F)cc1	HIV Env fusion 67
C#CCN(C[C@H]1[C@H](OC(=O)NC2CCCC2)[C@H](OC(=O)NC2CCCC2)C[C@@H](C(=O)OC)[C@H]1C(=O)OC)S(=O)(=O)c1ccc(C)cc1	none
COc1ccc(S(=O)(=O)Nc2ccc3c(c2)C(=O)N([C@@H](C)CO)C[C@H](C)[C@H](CN(C)Cc2ccc(Cl)c(Cl)c2)OCCCC[C@@H](C)O3)cc1	F508del corr 8.0 (no result: FN deposition inh)
CC(/C=C1\SC(=O)N(CC(=O)Nc2cccc(O)c2)C1=O)=C\c1ccccc1	none (no result: EWS-Fli block, F508del corr, PAX8 reporter)
CCOc1cc(/C=N/NC(N)=S)cc(Br)c1OCc1ccccc1C	none (no result: FN deposition inh, EWS-Fli block, F508del corr, HIV Env fusion, PAX8 reporter)
COCc1cn(CC[C@H]2CC[C@H](NC(=O)Nc3ccc(OC)cc3)[C@H](CO)O2)nn1	none (no result: FN deposition inh)

Source: PubChem BioAssay
